Results: article PMC8811894 (ACS Omega, 2022)

Tests used:
[1] = tested on: panel of 60 human cancer cell lines; assay: NCI60 screen, SRB assay, panel mean; assay type: cell-based; details: for NCI60 screen mean GI, %: single-dose inhibition of cell growth at 10 μM
Summary of the method: (§1)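 Tested on the 60-line human cancer panel by sulforhodamine B assay. The dye binds cell protein under mildly acidic conditions and is extracted with basic medium; bound dye is taken as a proxy for cell mass. A single-dose test at 10 μM gives % growth inhibition; a five-dose test gives GI50.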

[2] = tested on: A498; assay: NCI60 SRB screen; assay type: cell-based; details: Homo sapiens, A498, read-out: growth inhibition
Summary of the method: as §1

[3] = tested on: T-47D human breast carcinoma cells; assay: MTT cell toxicity assay; assay type: cell-based; details: for GI50: Homo sapiens, T47D, 72 h, read-out: cancer cell growth inhibition, GI50; for times more potent than PrTPP: T-47D, MTT test
Summary of the method: (§2)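 Cells were seeded at 5 × 10^3/well in medium with 10% FBS and kept at 37 °C, 5% CO2. Media: DMEM for A549 and A375; EMEM for DU145; F-12K for PC-3; McCoy's 5a for HCT-116 and SK-OV-3; RPMI-1640 + insulin 0.2 Units/mL for T-47D. Test compound came from DMSO stocks, with tubercidin as positive control. MTT at 0.5 mg/mL final was added for 2–3 h at 37 °C, then absorbance read at 570 nm. Three repeats; GI50 from sigmoidal fit.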

[4] = tested on: T-47D human breast carcinoma cells; assay: Click-iT-EdU Alexa Fluor 488 cell proliferation assay; assay type: cell-based; details: for GI50: Homo sapiens, T47D, 72 h, read-out: DNA synthesis inhibition, GI50; for times more potent than PrTPP: T-47D, Click-iT-EdU test
Summary of the method: (§3)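 Cells were seeded at 800/well in medium with 10% FBS under 5% CO2. HCT-116 grew in McCoy's 5a and T-47D in RPMI-1640 + insulin 0.2 Units/mL. Test compound came from DMSO stocks, with tubercidin as positive control. After 72 h, EdU was added for 2.5 h at 37 °C. Cells were fixed in 4% paraformaldehyde (30 min, RT) and stained with Hoechst 33342. Click-iT Alexa Fluor 488 reaction ran 1 h at RT in the dark. Plates were read by high-content imaging; value from sigmoidal fit.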

[5] = tested on: A375 human skin epithelial malignant melanoma cells; assay: MTT cell toxicity assay; assay type: cell-based; details: Homo sapiens, A-375, 72 h, read-out: cancer cell growth inhibition, GI50
Summary of the method: as §2

[6] = tested on: HCT-116 human colon epithelial colorectal carcinoma cells; assay: Click-iT-EdU Alexa Fluor 488 cell proliferation assay; assay type: cell-based; details: Homo sapiens, HCT-116, 72 h, read-out: DNA synthesis inhibition, GI50
Summary of the method: as §3

[7] = tested on: MDA-MB-435; assay: NCI60 SRB screen; assay type: cell-based; details: Homo sapiens, MDA-MB-435, read-out: growth inhibition
Summary of the method: as §1

[8] = tested on: A549 human lung epithelial carcinoma cells; assay: MTT cell toxicity assay; assay type: cell-based; details: Homo sapiens, A549, 72 h, read-out: cancer cell growth inhibition, GI50
Summary of the method: as §2

[9] = tested on: DU145 human prostate epithelial carcinoma cells; assay: MTT cell toxicity assay; assay type: cell-based; details: Homo sapiens, DU-145, 72 h, read-out: cancer cell growth inhibition, GI50
Summary of the method: as §2

[10] = tested on: SK-OV-3 human ovary ascites epithelial adenocarcinoma cells; assay: MTT cell toxicity assay; assay type: cell-based; details: Homo sapiens, SK-OV-3, 72 h, read-out: cancer cell growth inhibition, GI50
Summary of the method: as §2

[11] = tested on: HCT-116 human colon epithelial colorectal carcinoma cells; assay: MTT cell toxicity assay; assay type: cell-based; details: Homo sapiens, HCT-116, 72 h, read-out: cancer cell growth inhibition, GI50
Summary of the method: as §2

[12] = tested on: PC-3 human prostate epithelial adenocarcinoma grade IV cells; assay: MTT cell toxicity assay; assay type: cell-based; details: Homo sapiens, 72 h, read-out: cancer cell growth inhibition, GI50
Summary of the method: as §2

[13] = tested on: sea urchin embryos; assay: Phenotypic sea urchin embryo assay; assay type: in vivo, Paracentrotus lividus; details: in vivo

## COc1cc(CCC[P+](c2ccccc2)(c2ccccc2)c2ccccc2)c(OC)c(OC)c1OC.[I-] [7d, [3-(2,3,4,5-Tetramethoxyphenyl)propyl](triphenyl)phosphonium Iodide]
[1]
  NCI60 screen mean GI, %: 32.9%
[2]
  inhibition at 10 µM: ~100%
[3]
  GI50: 0.5 ± 0.07 µM
  times more potent than PrTPP: 4.8 times
[4]
  GI50: 0.613 ± 0.025 µM
  times more potent than PrTPP: 5.6 times
[5]
  GI50: 2.35 ± 0.24 µM
[6]
  GI50: 0.681 ± 0.09 µM
[7]
  inhibition at 10 µM: ~100%
[8]
  GI50: 17.9 ± 0.36 µM
[9]
  GI50: 8.13 ± 0.15 µM
[10]
  GI50: 21.6 ± 1.53 µM
[11]
  GI50: 0.218 ± 0.024 µM
[12]
  GI50: 3.88 ± 0.55 µM

## COc1cc(CCCO)c(OC)c2c1OCO2 [4a, 3-(4,7-Dimethoxy-1,3-benzodioxol-5-yl)propan-1-ol]
[1]
  NCI60 screen mean GI, %: 0%
[3]
  GI50: > 250 µM
[4]
  GI50: > 250 µM
[5]
  GI50: > 250 µM
[6]
  GI50: > 250 µM
[8]
  GI50: > 250 µM
[9]
  GI50: > 250 µM
[10]
  GI50: > 250 µM
[11]
  GI50: > 250 µM
[12]
  GI50: > 250 µM

## COc1cc(CCCO)cc2c1OCO2 [4c, 3-(7-Methoxy-1,3-benzodioxol-5-yl)propan-1-ol]
[1]
  NCI60 screen mean GI, %: 0%
[3]
  GI50: > 250 µM
[4]
  GI50: > 250 µM
[5]
  GI50: > 250 µM
[6]
  GI50: > 250 µM
[8]
  GI50: > 250 µM
[9]
  GI50: > 250 µM
[10]
  GI50: > 250 µM
[11]
  GI50: > 250 µM
[12]
  GI50: > 250 µM

## COc1cc(CCC[P+](c2ccccc2)(c2ccccc2)c2ccccc2)c(OC)c2c1OCO2.[I-] [7a, [3-(4,7-Dimethoxy-1,3-benzodioxol-5-yl)propyl](triphenyl)phosphonium Iodide]
[1]; Homo sapiens, read-out: NCI60 screen mean GI50
  GI50: 1.66 µM
[3]
  GI50: 0.089 ± 0.008 µM
  times more potent than PrTPP: 26.9 times
[4]
  GI50: 0.104 ± 0.007 µM
  times more potent than PrTPP: 33.2 times
[5]
  GI50: 0.627 ± 0.085 µM
[6]
  GI50: 0.367 ± 0.05 µM
[8]
  GI50: 3 ± 0.21 µM
[9]
  GI50: 2.86 ± 0.4 µM
[10]
  GI50: 2.42 ± 0.43 µM
[11]
  GI50: 0.263 ± 0.033 µM
[12]
  GI50: 0.552 ± 0.03 µM

## COc1cc(OCCCCCC[P+](c2ccccc2)(c2ccccc2)c2ccccc2)c(OC)c2c1OCO2.[Br-] [compound 11, {6-[(4,7-Dimethoxy-2H-1,3-benzodioxol-5-yl)oxy]hexyl}(triphenyl)phosphonium Bromide]
[3]
  GI50: 0.421 ± 0.013 µM
[4]
  GI50: 0.606 ± 0.06 µM
[5]
  GI50: 1.93 ± 0.077 µM
[6]
  GI50: 2.83 ± 0.37 µM
[8]
  GI50: 0.463 ± 0.042 µM
[9]
  GI50: 20.8 ± 1.3 µM
[10]
  GI50: 24.6 ± 2 µM
[13]
  effect on sea urchin embryo development (in words): moderate antiproliferative effect on the sea urchin embryos
[11]
  GI50: 1.95 ± 0.21 µM
[12]
  GI50: 0.258 ± 0.026 µM

## COc1cc(COC(=O)CCCCC[P+](c2ccccc2)(c2ccccc2)c2ccccc2)c(OC)c2c1OCO2.[Br-] [compound 16, {6-[(4,7-Dimethoxy-2H-1,3-benzodioxol-5-yl)methoxy]-6-oxohexyl}(triphenyl)phosphonium Bromide]
[1]; NCI60 single dose 10 μM
  number of cancer cell lines with 80–100% growth inhibition: nine
[1]
  NCI60 screen mean GI, %: 49.2%
[3]
  GI50: 0.43 ± 0.88 µM
[5]
  GI50: 3.43 ± 0.08 µM
[8]
  GI50: 18.5 ± 0.67 µM
[9]
  GI50: 14.1 ± 0.37 µM
[10]
  GI50: 10.2 ± 0.19 µM
[11]
  GI50: 1.07 ± 0.02 µM
[12]
  GI50: 4.18 ± 0.13 µM

## COc1c(CCCO)cc2c(c1OC)OCO2 [4b, 3-(6,7-Dimethoxy-1,3-benzodioxol-5-yl)propan-1-ol]
[1]
  NCI60 screen mean GI, %: 0%
[3]
  GI50: > 250 µM
[4]
  GI50: > 250 µM
[5]
  GI50: > 250 µM
[6]
  GI50: > 250 µM
[8]
  GI50: > 250 µM
[9]
  GI50: > 250 µM
[10]
  GI50: > 250 µM
[11]
  GI50: > 250 µM
[12]
  GI50: > 250 µM
